Assay results collected from several papers.
Mode: inhibitor
HDAC6: Protein deacetylase HDAC6 (HDAC6, Homo sapiens, UniProt Q9UBN7)
SLCO2B1: Solute carrier organic anion transporter family member 2B1 (SLCO2B1, Homo sapiens, UniProt O94956)
CDK7 with cyclin H: Cyclin-dependent kinase 7, with cyclin H (CDK7, Homo sapiens, UniProt P50613)
ACSL4: Long-chain-fatty-acid--CoA ligase 4 (ACSL4, Homo sapiens, UniProt O60488)

O=C1CCC(c2ccc(OCC(=O)OCCCCc3cn(CCCCCCN4CCc5c(c6ccccc6n5Cc5ccc(C(=O)NO)cc5)C4)nn3)cc2)C(=O)N1 (stereo not shown)  IC50 (HDAC6; enzyme activity, fluorescence): 0.049 µM
CCc1oc2cc(F)ccc2c1C(=O)c1cc(Br)c(O)c(Br)c1  IC50 (SLCO2B1; transporter uptake, radiometric): 0.749 µM
Cc1cc(O)c(-c2ccc([C@@H](C)CN(C)C)cc2)c2c1[nH]c(=O)c1sccc12  IC50 (CDK7 with cyclin H; enzyme activity): > 1 µM
N=C(N)c1ccc(OCCCCCOc2ccc(C(=N)N)cc2)cc1  IC50 (Prothrombin (F2, Homo sapiens, UniProt P00734); enzyme activity, absorbance): > 100 µM
COC(=O)c1cc(OC)c2c(c1-c1c(C(=O)OC)cc(OC)c3c1OCO3)OCO2  IC50 (Liver carboxylesterase 1 (CES1, Homo sapiens, UniProt P23141); enzyme activity): 11.4 µM
CNS(=O)(=O)c1ccc(Nc2ncc(C(F)(F)F)c(N3CCCC(C)(O)C3)n2)c(C)c1 (stereo not shown)  IC50 (CDK7 with cyclin H; enzyme activity, radiometric): 2.51 µM
COCCN1CCN(Cc2ccc(-c3n[nH]c4c3C(=O)c3c(NC(=O)NN5CCOCC5)cccc3-4)cc2)CC1  IC50 (Protein kinase 6 (Plasmodium falciparum, UniProt Q8IDW1); enzyme activity, radiometric): 0.832 µM
CNS(=O)(=O)c1ccc(Nc2ncc3cc(Cl)c(=O)n(C4CCCC4)c3n2)c(C)c1  IC50 (CDK7 with cyclin H; enzyme activity, radiometric): 1.6 µM
O=C(CNc1cccc2c1C(=O)N(C1CCC(=O)NC1=O)C2=O)NCCCCCCN1CCc2c(c3ccccc3n2Cc2ccc(C(=O)NO)cc2)C1 (stereo not shown)  IC50 (HDAC6; enzyme activity, fluorescence): 0.04 µM
COc1ccc(N(Cc2csc(-c3ccc(C)cc3)n2)C(=O)CCCCCC(=O)NO)cc1  IC50 (HDAC6; enzyme activity): 0.0025 µM
COC(=O)CCc1ccc(OCCN(C)c2ccccc2)cc1  IC50 (ACSL4; enzyme activity): 8.5 µM
O=C(NO)c1ccc(Cn2cnc3c(Nc4ccc(F)c(Cl)c4)ncnc32)cc1  IC50 (HDAC6; enzyme activity, fluorescence): 0.00617 µM
COC(=O)/C=C/c1ccc(OCCN(C)c2ccccc2)cc1  IC50 (ACSL4; enzyme activity): 1.5 µM
N=C(N)NCCCC(=O)O  IC50 (Alkaline phosphatase, tissue-nonspecific isozyme (Rattus norvegicus, UniProt P08289); enzyme activity in cells, absorbance): 15200 µM
CN(CCOc1ccccc1)c1ccccn1  IC50 (ACSL4; enzyme activity): > 50 µM
CN(CCCCCCNC(=O)COc1ccc(C2CCC(=O)NC2=O)cc1)Cc1cn(Cc2ccc(C(=O)NO)cc2)c2ccccc12 (stereo not shown)  IC50 (HDAC6; enzyme activity, fluorescence): 0.031 µM
CN(CCOc1cccc(CC2SC(=O)NC2=O)c1)c1ccccc1 (stereo not shown)  IC50 (ACSL4; enzyme activity): 10.1 µM
COc1ccc(N(Cc2csc(-c3ccc(Br)cc3)n2)C(=O)CCCCCC(=O)NO)cc1  IC50 (HDAC6; enzyme activity): 0.0032 µM
COC(=O)/C=C/c1ccc(OCCN(C)C(=O)c2ccccc2)cc1  IC50 (Long-chain-fatty-acid--CoA ligase 4 (ACSL4, Homo sapiens, UniProt O60488, Q302M); enzyme activity): 7.1 µM
CN(C)C(=O)c1cc2cnc(Nc3ccc(-c4cccc5c(=O)cc(N6CCOCC6)oc45)cc3)nc2n1C1CCCC1  IC50 (CDK7 with cyclin H; enzyme activity): > 10 µM
COc1ccc(Nc2ncnc3c2ncn3Cc2ccc(C(=O)NO)cc2)cc1  IC50 (HDAC6; enzyme activity, fluorescence): < 0.002 µM
CN1C(=O)SC(Cc2ccc(OCCN(C)c3ccccn3)cc2)C1=O (stereo not shown)  IC50 (ACSL4; enzyme activity): 4.5 µM
CCc1oc2cc(F)c(F)cc2c1C(=O)c1cc(Br)c(O)c(Br)c1  IC50 (SLCO2B1; transporter uptake, radiometric): 0.135 µM
CN(CCCOc1ccc(CC2SC(=O)NC2=O)cc1)c1ccccc1 (stereo not shown)  IC50 (ACSL4; enzyme activity): 0.6 µM
CNS(=O)(=O)c1ccc(Nc2ncc(C(F)(F)F)c([C@H]3CC[C@](C)(O)CC3)n2)c(C)c1  IC50 (CDK7 with cyclin H; enzyme activity, radiometric): 2.13 µM
